According to ChEMBL document CHEMBL1124103, “Potential antitumor agents. 56. "Minimal" DNA-intercalating ligands as antitumor drugs: phenylquinoline-8-carboxamides” (J Med Chem, 1988):
Where “and” joins values, the source holds several entries; their conditions need not be identical. Equal values may be shown once.

What was measured:
[1] = Ionization constant of chromophore measured by UV spectroscopy in 20% dimethylformamide.; format: physicochemical
In short: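 Chromophore pKa measured by UV spectroscopy in 20% dimethylformamide.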

Mus musculus [2] = species on record: Mus musculus; assay: Percentage increase in lifespan of treated animals(at the optimal dose) compared to controls. Average lifespan of control animals was 11 days (P388).; format: functional
L1210 = assay: Compound concentration that reduces cell growth of L1210 leukemia cultures to 50% of controls after 70h.; format: functional, cell-based; conditions: Mus musculus, L1210, 70 h
Nucleic Acid = assay: Displacement of ethidium from poly(dA/T) or poly(dG/C)-DNA; format: nucleic-acid assay
In short: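 Association constants (M⁻¹) for binding to poly[d(AT)] and poly[d(GC)] measured by ethidium displacement, assuming ligand and ethidium compete for intercalation sites; reported as log K.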

Mus musculus [3] = species on record: Mus musculus; assay: Percentage increase in lifespan of treated animals(at the optimal dose) compared to controls. Average lifespan of control animals was 17 days (Lewis lung carcinoma cells).; format: functional
Mus musculus [4] = assay: Optimal dose administered intraperitoneally on days 5,9 and 13 after intravenous inoculation of lewis lung carcinoma cells.; format: functional
Mus musculus [5] = assay: Optimal dose administered intraperitoneally on days 1,5 and 9 after intraperitoneal inoculation of P388 leukemia cells.; format: functional
Mus musculus [6] = assay: Percentage increase in lifespan of treated animals(at 100 mg/kg optimal dose) compared to controls. Average lifespan of control animals was 17 days (Lewis lung carcinoma cells).

Structure (SMILES)	pKa [1]	ILS max (Mus musculus [2]) [%]	IC50 (L1210) [nM]	Log K (Nucleic Acid)	ILS max (Mus musculus [3]) [%]	OD (Mus musculus [4]) [mg/kg]	OD (Mus musculus [5]) [mg/kg]	ILSmax (Mus musculus [2])	ILSmax (Mus musculus [3])	ILS max (Mus musculus [6]) [%]
CN(C)CCNC(=O)c1cccc2cc(-c3ccccc3)cnc12	2.58	27	2600	5.68 and 5.7	<40	100	100	–	–	–
CN(C)CCNC(=O)c1cccc2cccnc12	–	<20	> 25000	5.12 and 5.17	–	–	100	–	–	–
CN(C)CCNC(=O)c1cc(-c2ccccc2)cc2cccnc12	2.93	–	910	6.12 and 5.96	–	100	65	29	31	–
CN(C)CCNC(=O)c1cccc2ccc(-c3ccccc3)nc12	2.75	91	1300	5.97 and 5.92	–	100	100	–	–	70
CN(C)CCNC(=O)c1ccc(-c2ccccc2)c2cccnc12	3.13	<20	13700	4.74 and 4.79	–	–	100	–	–	–
CN(C)CCNC(=O)c1cccc2cc3ccccc3nc12	–	91	–	–	–	100	66	–	–	–
CN(C)CCNC(=O)c1cccc2c(-c3ccccc3)ccnc12	3.04	<20	14700	4.73 and 4.77	–	–	150	–	–	–
